Tn7 DDE FP: inhibitors of Tn7 peptide binding to human fibrin DD(E); P02675; FP displacement of FITC-Tn7 peptide from fibrin DD(E); 0% = median of compound wells per plate; inhibition, % at 8.3 µM; actives 0.13% (n = 370,000);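 active means inhibition above the mean of compounds falling within the control limits plus 3 SD of them, cut at about 14% in these data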;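 further: 0% = plate median of compound wells and 100% = 10 µM Aha-Tn7 peptide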
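Measure: % inhibition scaled between sample-field median and high-control FP; Test system: human fibrin DD(E); Quantity: 2 µM final DD(E) protein; Doses: one dose, 8.3 µM nominal; Schedule: compound with protein 10 min, then 3 h after probe, room temperature; Detection: fluorescence polarization; Medium: Tris buffer with calcium and detergent, pH 7.8.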
PLCg1 inh: inhibitors of human phospholipase C gamma1; P19174; purified PLC-gamma1, fluorogenic substrate, fluorescence; inhibition, % at 12.2 µM; actives 0.84% (n = 370,000); in the data active means inhibition above about 9.5%
ADAM17 inh: inhibitors of human ADAM17; P78536; recombinant ADAM17, EDANS/DABCYL FRET peptide cleavage; inhibition, % at 6.95 µM; actives 0.83% (n = 370,000); AID 720648;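 active means inhibition above the mean of compounds lying between control limits plus 3 SD, set per campaign, cut at about 8.5% in these data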;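 further: 0% = DMSO-only wells as the low control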
PLC-beta3 inh: inhibitors of human phospholipase C beta3. inhibition, % at 12.2 µM. AID 720704. Q01970. actives 0.18% (n = 370,000). Purified PLC-beta3, fluorogenic substrate, fluorescence; in the data active means inhibition above about 11%;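 further: 0% = median of compound wells on plate and 100% = full blocker control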
Target sequence (Q01970 whole entry, looked up): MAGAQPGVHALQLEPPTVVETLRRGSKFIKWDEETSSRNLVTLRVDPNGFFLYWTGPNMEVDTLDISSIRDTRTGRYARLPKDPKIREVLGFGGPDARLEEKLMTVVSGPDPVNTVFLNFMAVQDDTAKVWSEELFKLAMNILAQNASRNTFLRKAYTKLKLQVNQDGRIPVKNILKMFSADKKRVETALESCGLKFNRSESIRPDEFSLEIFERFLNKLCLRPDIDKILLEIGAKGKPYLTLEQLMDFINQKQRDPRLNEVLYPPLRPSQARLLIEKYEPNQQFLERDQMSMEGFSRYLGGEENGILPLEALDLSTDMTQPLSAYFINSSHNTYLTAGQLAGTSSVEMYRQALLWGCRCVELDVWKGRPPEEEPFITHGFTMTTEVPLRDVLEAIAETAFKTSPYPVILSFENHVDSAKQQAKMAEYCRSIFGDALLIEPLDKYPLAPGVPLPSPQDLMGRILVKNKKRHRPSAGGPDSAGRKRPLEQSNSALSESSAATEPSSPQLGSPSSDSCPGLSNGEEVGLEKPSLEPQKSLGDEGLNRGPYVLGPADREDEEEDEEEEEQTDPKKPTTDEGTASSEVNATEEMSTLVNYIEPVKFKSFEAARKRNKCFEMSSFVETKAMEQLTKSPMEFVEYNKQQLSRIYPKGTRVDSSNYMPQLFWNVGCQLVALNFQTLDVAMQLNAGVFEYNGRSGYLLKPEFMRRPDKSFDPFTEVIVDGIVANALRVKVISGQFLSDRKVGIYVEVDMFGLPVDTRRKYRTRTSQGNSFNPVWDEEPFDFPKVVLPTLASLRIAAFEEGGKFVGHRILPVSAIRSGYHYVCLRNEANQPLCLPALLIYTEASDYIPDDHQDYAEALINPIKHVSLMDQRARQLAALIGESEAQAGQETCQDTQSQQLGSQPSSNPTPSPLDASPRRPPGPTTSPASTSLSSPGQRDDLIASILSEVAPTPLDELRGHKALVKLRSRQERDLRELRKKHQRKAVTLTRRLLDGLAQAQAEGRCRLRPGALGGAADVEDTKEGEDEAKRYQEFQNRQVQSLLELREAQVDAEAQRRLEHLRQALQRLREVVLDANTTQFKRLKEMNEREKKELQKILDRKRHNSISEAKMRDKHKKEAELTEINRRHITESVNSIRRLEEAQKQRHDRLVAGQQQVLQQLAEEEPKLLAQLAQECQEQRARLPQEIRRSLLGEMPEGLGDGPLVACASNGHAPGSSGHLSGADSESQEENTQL
Tn6 DDE FP: DD(E)-Tn6 binding inhibition, primary FP screen; actives 0.21% (n = 370,000); P02675; inhibition, % at 8.3 µM; Fibrin DD(E) TRITC-Tn6 fluorescence polarization displacement;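 active means inhibition above a per-campaign cutoff: mean of compounds within control limits plus 3 SD, cut at about 15% in these data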;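 further: 0% = median of all compound wells on the plate and 100% = blocking peptide control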
ADAM10 inh: inhibitors of human ADAM10; recombinant ADAM10, EDANS/DABCYL FRET peptide cleavage, 3 h; inhibition, % at 7 µM; actives 0.62% (n = 370,000); AID 720582;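 active means inhibition above a per-campaign cutoff equal to the mean of compounds falling between control-based bounds plus 3 SD, cut at about 20% in these data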;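 further: 0% = DMSO wells while the 100% control is not disclosed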
ADAM10 confirm: confirmation of inhibitors of human ADAM10; shares compounds with ADAM10 inh; inhibition, % at 6.95 µM; actives 1% (n = 2,100); ADAM10 QFRET peptide cleavage, EDANS fluorescence;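 active means inhibition above about 20% chosen separately for each screening run, limit read from the data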;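 further: 0% = DMSO wells and 100% = marimastat wells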
ADAM17 counter: counter-screen for ADAM10 exosite inhibitors: inhibitors of human ADAM17. shares compounds with ADAM10 inh. ADAM17 QFRET peptide cleavage, EDANS fluorescence. inhibition, % at 6.95 µM. actives 0.5% (n = 2,100). AID 743214;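 active means mean triplicate inhibition above the solvent-only control wells' mean plus 3 SD, cut at about 12% in these data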;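 further: 0% = DMSO wells and 100% = marimastat wells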
ADAM10 counter: ADAM10 inhibition, counter-screen for ADAM17 exosite hits; shares compounds with ADAM17 inh; recombinant ADAM10, EDANS/DABCYL FRET peptide cleavage, 3 h; inhibition, % at 6.95 µM; actives 47% (n = 2,900); AID 743256;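 active means mean inhibition over the triplicate runs exceeds the activity threshold set in the earlier primary screen, cut at about 20% in these data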;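 further: 0% = DMSO wells and 100% = marimastat wells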
ADAM17 confirm: confirmation of inhibitors of human ADAM17; shares compounds with ADAM17 inh; recombinant ADAM17, EDANS/DABCYL QFRET peptide cleavage; inhibition, % at 6.95 µM; actives 65% (n = 2,900);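 active means mean inhibition across replicates above the hit cutoff set in the primary screen, cut at about 8.5% in these data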;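 further: 0% = DMSO wells and 100% = marimastat wells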
* = called active by the depositor. An excerpt weighted towards active compounds, which were near 2.3% of everything screened.

Cc1ccc(C)c(NC(=O)c2ccc(CS(=O)(=O)Cc3ccccc3C)o2)c1 was read as Tn7 DDE FP -2, PLCg1 inh 2, ADAM17 inh 6, PLC-beta3 inh -1, Tn6 DDE FP 5 and ADAM10 inh -1.
For CCOC(=O)C1=CC(=O)CC(C)(C)O1 the results were Tn7 DDE FP 6, PLCg1 inh 3, ADAM17 inh -2, PLC-beta3 inh 3, Tn6 DDE FP 6 and ADAM10 inh -14.
For COc1ccc(NC(=O)c2cccnc2)cc1 the results were Tn7 DDE FP -3, PLCg1 inh 2, ADAM17 inh 4, PLC-beta3 inh -4, Tn6 DDE FP 0 and ADAM10 inh 6.
For Cc1cc(NC(=O)c2c(F)cccc2Cl)n(-c2nc3ccccc3[nH]2)n1 the results were Tn7 DDE FP 4, PLCg1 inh 7, ADAM17 inh 10*, PLC-beta3 inh 0, Tn6 DDE FP -15, ADAM10 inh 30*, ADAM10 confirm 17, ADAM17 counter 6, ADAM10 counter 40* and ADAM17 confirm 17*.
COc1ccc2c(c1)C1C=CCC1C(c1cc3c(cc1Br)OCO3)N2 (centres undefined) was read as Tn7 DDE FP -3, PLCg1 inh 3, ADAM17 inh 9.1*, PLC-beta3 inh -7, Tn6 DDE FP -6, ADAM10 inh 22*, ADAM10 confirm 3, ADAM17 counter 2, ADAM10 counter -3 and ADAM17 confirm 0.
`O=C(c1cc(-c2ccc(Cl)cc2)n[nH]1)N1CCc2ccccc2C1` gave Tn7 DDE FP -6, PLCg1 inh 4, ADAM17 inh 3, PLC-beta3 inh -10, Tn6 DDE FP 3 and ADAM10 inh 5.
C#CCN(C)S(=O)(=O)c1ccc(N2CCCC2)cc1Br was read as Tn7 DDE FP 4, PLCg1 inh -1, ADAM17 inh 0, PLC-beta3 inh 0, Tn6 DDE FP -4 and ADAM10 inh 2.
For Cc1ccc(C(=O)Cn2c(C(=O)O)cc3ccccc32)cc1 the results were Tn7 DDE FP 2, PLCg1 inh -2, ADAM17 inh -2, PLC-beta3 inh -8, Tn6 DDE FP 3 and ADAM10 inh -1.
COC(=O)[C@H](Cc1ccccc1)N(Cc1cn(Cc2ccccc2)nn1)S(=O)(=O)c1ccccc1Br was read as Tn7 DDE FP -7, PLCg1 inh 6, ADAM17 inh 6, PLC-beta3 inh 5, Tn6 DDE FP 1 and ADAM10 inh 11.
`Cc1ccc(NC(=O)c2cc(S(=O)(=O)Nc3ccc(C)cc3)cs2)cc1` gave Tn7 DDE FP 12, PLCg1 inh -1, ADAM17 inh 10*, PLC-beta3 inh -2, Tn6 DDE FP -4, ADAM10 inh 27*, ADAM10 confirm 6, ADAM17 counter 3, ADAM10 counter 45* and ADAM17 confirm 19*.
`O=C(Nc1ccc(C(F)(F)F)cc1)C1CCCCN1S(=O)(=O)c1ccccc1` (centres undefined) gave Tn7 DDE FP -10, PLCg1 inh 5, ADAM17 inh 10*, PLC-beta3 inh -9, Tn6 DDE FP 2, ADAM10 inh 28*, ADAM10 confirm 4, ADAM17 counter 1, ADAM10 counter 15 and ADAM17 confirm 7.
For C/C(=N\N=C(/N)SC1CC(=O)N(c2ccc(Br)cc2)C1=O)c1cccs1 (centres undefined) the results were Tn7 DDE FP -6, PLCg1 inh 5, ADAM17 inh 12*, PLC-beta3 inh 4, Tn6 DDE FP -3, ADAM10 inh 24*, ADAM10 confirm 5, ADAM17 counter 2, ADAM10 counter 20 and ADAM17 confirm 20*.
For Clc1cc(Br)ccc1OCCOCCN1CCCC1 the results were Tn7 DDE FP 4, PLCg1 inh 2, ADAM17 inh -2, PLC-beta3 inh -1, Tn6 DDE FP 1 and ADAM10 inh 3.
For COP(=O)(O)C(Cc1ccccc1)NC(=O)OCc1ccccc1 (centres undefined) the results were Tn7 DDE FP -4, PLCg1 inh 2, ADAM17 inh -1, PLC-beta3 inh 0, Tn6 DDE FP 3 and ADAM10 inh 4.
`Cc1ccc(C(=O)Nc2ccccc2-c2ccccc2)cc1S(=O)(=O)Nc1cccc(C)c1C` gave Tn7 DDE FP 2, PLCg1 inh 0, ADAM17 inh 12*, PLC-beta3 inh -6, Tn6 DDE FP -2, ADAM10 inh 29*, ADAM10 confirm 17, ADAM17 counter 5, ADAM10 counter 40* and ADAM17 confirm 19*.
Screening c1ccc(C2CCC3(CC2)CCC3NCc2cccs2)cc1 (centres undefined) returned Tn7 DDE FP -1, PLCg1 inh 2, ADAM17 inh -4, PLC-beta3 inh -2, Tn6 DDE FP -2 and ADAM10 inh -6.
For Cc1ccc(NC(=O)CSc2n[nH]c(-c3ccco3)n2)cc1 the results were Tn7 DDE FP -2, PLCg1 inh 1, ADAM17 inh -5, PLC-beta3 inh 3, Tn6 DDE FP 3 and ADAM10 inh 3.
C[C@@H]1COc2cc(Br)ccc2S(=O)(=O)N1Cc1cn(CCC2OCCCO2)nn1 was read as Tn7 DDE FP 0, PLCg1 inh -1, ADAM17 inh -3, PLC-beta3 inh -3, Tn6 DDE FP 1 and ADAM10 inh -9.
O=S1(=O)c2ccc(N3CCCC3)cc2Oc2ccccc2CN1Cc1cn(Cc2cccc(C(F)(F)F)c2)nn1 was read as Tn7 DDE FP -14, PLCg1 inh 6, ADAM17 inh 5, PLC-beta3 inh 1, Tn6 DDE FP 2 and ADAM10 inh 9.

Bioassay records from PubChem BioAssay.
